Results from ChEMBL document CHEMBL1125301, “1-(2-Aminoethyl)-3-methyl-8,9-dihydropyrano[3,2-e]indole: a rotationally restricted phenolic analog of the neurotransmitter serotonin and agonist selective for serotonin (5-HT2-type) receptors” (J Med Chem, 1992).

Key:
[1] = target: T1, Serotonin 2 (5-HT2) receptor (Rattus norvegicus, UniProt P30994+P08909+P14842); assay: Compound was evaluated for binding affinity towards 5-hydroxytryptamine 2 receptor in rat anterior cortex using [125I]DOI as radioligand
Summary of the method: (§1)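 Competition binding against the named radioligand on the native tissue membranes shown, radioligand at roughly its K_D for the binding system; procedures otherwise follow earlier published methods.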

[2] = target: T1, Serotonin 2 (5-HT2) receptor; assay: Compound was evaluated for binding affinity towards 5-hydroxytryptamine 2 receptor in rat anterior cortex using [3H]ketanserin as radioligand; summary of the method: as §1
[3] = target: T2, 5-hydroxytryptamine receptor 1A (Rattus norvegicus, UniProt P19327); assay: Compound was evaluated for binding affinity towards 5-hydroxytryptamine 1A receptor in rat cortex using [3H]-8-OH-DPAT as radioligand; summary of the method: as §1
T2 sequence (P19327 whole entry): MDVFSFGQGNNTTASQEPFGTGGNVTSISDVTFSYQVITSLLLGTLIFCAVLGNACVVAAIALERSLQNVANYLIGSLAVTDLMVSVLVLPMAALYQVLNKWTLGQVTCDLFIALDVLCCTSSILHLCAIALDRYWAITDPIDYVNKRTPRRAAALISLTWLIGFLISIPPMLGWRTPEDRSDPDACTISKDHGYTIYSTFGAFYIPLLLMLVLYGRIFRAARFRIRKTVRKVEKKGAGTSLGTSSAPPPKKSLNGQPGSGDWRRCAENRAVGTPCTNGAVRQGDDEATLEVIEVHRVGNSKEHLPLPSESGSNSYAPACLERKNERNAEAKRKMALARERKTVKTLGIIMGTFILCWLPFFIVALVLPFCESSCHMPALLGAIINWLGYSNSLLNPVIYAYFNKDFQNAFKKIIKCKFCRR

| SMILES | IC50 [1] [µM] | IC50 [2] [µM] | IC50 [3] [µM] |
| --- | --- | --- | --- |
| CN(C)CCc1c[nH]c2cc3c(cc12)OCCC3 | 0.92 | 5.9 | 1.2 |
| Cn1cc(CCN)c2c3c(ccc21)OCCC3 | 0.014 | 0.8 | – |
| NCCc1c[nH]c2ccc3c(c12)CCCO3 | 0.014 | 2.2 | 0.61 |
| CN(C)CCc1cn(C)c2ccc3c(c12)CCCO3 | 0.081 | 1 | 5.4 |
| COc1ccc2[nH]cc(CCN(C)C)c2c1 [MEBUFOTENIN] | – | – | 0.011 |
